Laboratory results taken from ChEMBL document CHEMBL4321868, “Scaffold Simplification Strategy Leads to a Novel Generation of Dual Human Immunodeficiency Virus and Enterovirus-A71 Entry Inhibitors” (J Med Chem, 2020).
Active and inactive are the calls of the source. No cut-off for these calls is given here.

Experiments:
Enterovirus A71 [1] = experiment: Antiviral activity against Enterovirus A 71 BrCr harboring VP1 S184T/P246S mutant infected in human RD cells assessed as reduction in virus-induced cytopathic effect preincubated for 1 day followed by viral infection and measured after 3 days by MTS/PMS method; assay type: functional, organism-based, strain BRCR
[2] = target: Envelope glycoprotein gp160 (Human immunodeficiency virus 1, UniProt Q6QLK5); experiment: (§1) Inhibition of biotinylated-heparin binding to recombinant HIV1 3B gp120 by SPR analysis
How it was run: (§2)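 SPR at 25 °C in PBS with 5% DMSO, 0.005% Tween20, pH 7.4. Minimally biotinylated heparin captured (880 RU) on streptavidin chip. Recombinant HIV-1 IIIB gp120 (10 nM) alone or premixed with a compound concentration range injected 2 min at 10 μl/min; regenerated with 1 M NaCl/10 mM NaOH. Double-referenced; RU converted to % inhibition vs gp120 alone; nonlinear fit, three experiments.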

[3] = target: Envelope glycoprotein gp160 (Human immunodeficiency virus 1) (UniProt Q6QLK5); experiment: as §1; how it was run: as §2
Enterovirus A71 [4] = experiment: Antiviral activity against Enterovirus A71 genotype B2 11316 infected in human RD cells assessed as reduction in virus-induced cytopathic effect preincubated for 1 day followed by viral infection and measured after 3 days by MTS/PMS method; assay type: functional, organism-based; details: Enterovirus A, genotype B2 11316, RD
How it was run: (§3)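 RD cells seeded in 96-well plates; next day serial compound dilutions plus virus at low MOI added. Incubation at 37 °C, 5% CO₂ until full CPE in untreated infected controls (3 days). CC50 from uninfected treated cells in the same setup; SI = CC50/EC50.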

Enterovirus A71 [5] = experiment: Antiviral activity against Enterovirus A71 genotype C4 TW/1956/05 infected in human RD cells assessed as reduction in virus-induced cytopathic effect preincubated for 1 day followed by viral infection and measured after 3 days by MTS/PMS method; assay type: functional, organism-based; details: Enterovirus A, genotype C4 TW/1956/05, RD; how it was run: as §3
Enterovirus A71 [6] = experiment: Antiviral activity against Enterovirus A 71 BrCr infected in human RD cells assessed as reduction in viral RNA level at 20 uM administered at onset of infection measured 8 hrs post-infection by RT-qPCR analysis relative to control; assay type: functional, strain BRCR; parameters: scale not given: the % may be the effect or the level left
Enterovirus A71 [7] = experiment: Antiviral activity against Enterovirus A71 genotype C2 H08300 461812 infected in human RD cells assessed as reduction in virus-induced cytopathic effect preincubated for 1 day followed by viral infection and measured after 3 days by MTS/PMS method; assay type: functional, organism-based; details: Enterovirus A, genotype C2 H08300 461812, RD; how it was run: as §3
Enterovirus A71 [8] = experiment: Antiviral activity against Enterovirus A 71 BrCr infected in human RD cells assessed as reduction in viral RNA level at 20 uM preincubated for 1 hr followed by viral infection and measured 8 hrs post-infection by RT-qPCR analysis relative to control; assay type: functional, strain BRCR; parameters: scale not given: the % may be the effect or the level left
How it was run: (§4)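 RD cells grown to confluence; compound at 20 μM in 2% FBS medium added 1 h before or 1, 2, 4 h after EV-A71 BrCr infection (MOI 1). Pirodavir 20 μM as entry-inhibitor reference; infected untreated cells as controls. At 8 h post-infection, intracellular RNA isolated and viral RNA quantified by RT-qPCR.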

RD [9] = experiment: Cytotoxicity against human RD cells assessed as induction of cell morphological changes; assay type: cell-based
[10] = target: Envelope glycoprotein gp160 (Human immunodeficiency virus 1) (UniProt Q6QLK5); experiment: Binding affinity to recombinant HIV1 3B gp120 by SPR analysis
[11] = test system: Human immunodeficiency virus 1; experiment: Antiviral activity against HIV1 NL4.3 infected in human MT4 cells assessed as reduction in virus-induced cytopathic effect preincubated for 30 mins followed by viral infection and measured after 5 days by MTS assay; assay type: functional, organism-based; details: Human immunodeficiency virus 1, NL4.3, MT4
Enterovirus A71 [12] = experiment: Antiviral activity against Enterovirus A 71 BrCr harboring VP1 S184T mutant infected in human RD cells assessed as reduction in virus-induced cytopathic effect preincubated for 1 day followed by viral infection and measured after 3 days by MTS/PMS method; assay type: functional, organism-based, strain BRCR
[13] = Selectivity index, ratio of CC50 for human MT4 cells to EC50 for HIV-1 NL4.3 infected in human MT4 cells
RD [14] = experiment: Cytotoxicity against human RD cells assessed as adverse effect on cell; assay type: cell-based
[15] = test system: Human immunodeficiency virus 1; experiment: Antiviral activity against HIV1 3B infected in human MT4 cells assessed as reduction in p24 production at 20 uM administered at onset of infection measured 8 hrs post-infection by ELISA; assay type: functional, organism-based
Enterovirus A71 [16] = experiment: Antiviral activity against Enterovirus A71 genotype B5 TW/70902/08 infected in human RD cells assessed as reduction in virus-induced cytopathic effect preincubated for 1 day followed by viral infection and measured after 3 days by MTS/PMS method; assay type: functional, organism-based; details: Enterovirus A, genotype B5 TW/70902/08, RD; how it was run: as §3
[17] = Selectivity index, ratio of CC50 for human MT4 cells to EC50 for HIV1 NL4.3 infected in human MT4 cells; assay type: toxicity, cell-based; details: read-out: Ratio CC50/EC50
How it was run: (§5)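 MT-4 cells (RPMI-1640, 10% FCS, 1% L-glutamine) pre-incubated 30 min at 37 °C with compound, then infected with HIV-1 NL4.3 or HIV-2 ROD according to stock TCID50. After 5 days, CPE scored microscopically and viability read by MTS/PES at A490 to derive EC50; cytotoxicity measured by MTS/PES at 5 days in the same cells. SI = CC50/EC50. Mean ± S.D. of at least 3 experiments.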

[18] = Selectivity ratio of EC50 for Enterovirus A 71 BrCr infected in human RD cells to EC50 for Enterovirus A 71 genotype C4 TW/1956/05 infected in human RD cells; assay type: functional
[19] = Selectivity ratio of EC50 for Enterovirus A 71 BrCr infected in human RD cells to EC50 for Enterovirus A 71 genotype B2 11316 infected in human RD cells; assay type: functional
[20] = test system: Human immunodeficiency virus 1; experiment: Antiviral activity against HIV1 3B infected in human MT4 cells assessed as reduction in p24 production at 20 uM incubated for 1 hr prior to viral infection followed by compound washout and measured 8 hrs post-infection by ELISA; assay type: functional, organism-based
[21] = Selectivity index, ratio of CC50 for human RD cells to EC50 for Enterovirus A71 BrCr infected in human RD cells; assay type: toxicity, cell-based; details: read-out: Ratio CC50/EC50; how it was run: as §3
[22] = test system: Human immunodeficiency virus 2; experiment: Antiviral activity against HIV-2 ROD infected in human MT4 cells assessed as reduction in virus-induced cytopathic effect preincubated for 30 mins followed by viral infection and measured after 5 days by MTS assay; details: Human immunodeficiency virus 2, ISOLATE ROD
Enterovirus A71 [23] = experiment: Antiviral activity against Enterovirus A 71 BrCr harboring VP1 P246S mutant infected in human RD cells assessed as reduction in virus-induced cytopathic effect preincubated for 1 day followed by viral infection and measured after 3 days by MTS/PMS method; assay type: functional, organism-based, strain BRCR
[24] = Cytotoxicity against human MT4 cells assessed as reduction in cell viability measured after 5 days by MTS/PES assay; assay type: cell-based; how it was run: as §5
Enterovirus A71 [25] = experiment: Antiviral activity against Enterovirus A 71 BrCr infected in human RD cells assessed as reduction in virus-induced cytopathic effect preincubated for 1 day followed by viral infection and measured after 3 days by MTS/PMS method; assay type: functional, organism-based; details: strain BRCR
How it was run: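 RD cells seeded in 96-well plates; next day serial compound dilutions plus virus at low MOI added. Incubation at 37 °C, 5% CO₂ until full CPE in untreated infected controls (3 days). Viability read by MTS/PMS; EC50 as 50% inhibition of virus-induced death from dose-response curves. CC50 from uninfected treated cells in the same setup; SI = CC50/EC50.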

Enterovirus A71 [26] = experiment: Antiviral activity against Enterovirus A 71 BrCr infected in human RD cells assessed as reduction in viral RNA level at 20 uM treated 1 to 4 hrs post-infection and measured 8 hrs post-infection by RT-qPCR analysis; assay type: functional, strain BRCR; parameters: scale not given: the % may be the effect or the level left; how it was run: as §4
HeLa = experiment: Binding affinity to capsid protein VP1 five fold axis in Enterovirus A71 genotype B2 11316 infected in human HeLa cells at 20 uM measured after 1 hr by cryo-electron microscopic analysis; assay type: cell-based

Envelope glycoprotein gp160 (Human immunodeficiency virus 1), sequence (Q6QLK5 1-814): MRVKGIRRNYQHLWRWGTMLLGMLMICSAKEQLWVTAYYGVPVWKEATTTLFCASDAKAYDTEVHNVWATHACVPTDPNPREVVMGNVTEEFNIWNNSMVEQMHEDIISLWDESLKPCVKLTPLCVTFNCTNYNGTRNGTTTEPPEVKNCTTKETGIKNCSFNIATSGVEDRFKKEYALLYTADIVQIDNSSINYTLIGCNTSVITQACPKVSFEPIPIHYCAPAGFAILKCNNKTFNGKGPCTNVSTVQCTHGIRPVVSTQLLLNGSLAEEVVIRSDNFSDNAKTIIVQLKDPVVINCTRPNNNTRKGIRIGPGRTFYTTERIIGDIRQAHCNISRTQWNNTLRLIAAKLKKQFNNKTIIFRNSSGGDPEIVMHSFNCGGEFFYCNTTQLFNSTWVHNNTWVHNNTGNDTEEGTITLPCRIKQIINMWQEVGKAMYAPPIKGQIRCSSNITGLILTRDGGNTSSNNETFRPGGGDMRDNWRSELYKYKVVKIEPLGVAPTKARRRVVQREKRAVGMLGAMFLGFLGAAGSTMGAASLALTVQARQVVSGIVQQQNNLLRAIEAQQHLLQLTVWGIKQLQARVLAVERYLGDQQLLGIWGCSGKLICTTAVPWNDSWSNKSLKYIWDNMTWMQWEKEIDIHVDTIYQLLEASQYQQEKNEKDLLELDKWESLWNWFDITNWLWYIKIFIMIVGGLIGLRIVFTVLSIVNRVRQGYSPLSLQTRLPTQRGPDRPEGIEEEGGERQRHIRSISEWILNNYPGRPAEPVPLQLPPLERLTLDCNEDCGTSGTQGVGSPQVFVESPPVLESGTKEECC
Envelope glycoprotein gp160, sequence (Q6QLK5 whole entry): as the sequence (Q6QLK5 1-814) above

O=C(CCC(CCC(=O)NC(Cc1c(-c2cc(C(=O)O)cc(C(=O)O)c2)[nH]c2ccccc12)C(=O)O)(CCC(=O)NC(Cc1c(-c2cc(C(=O)O)cc(C(=O)O)c2)[nH]c2ccccc12)C(=O)O)[N+](=O)[O-])NC(Cc1c(-c2cc(C(=O)O)cc(C(=O)O)c2)[nH]c2ccccc12)C(=O)O (stereo not drawn)
EC50 (Enterovirus A71 [1]): 2180 nM | IC50 [2]: 982 nM | inhibition [3]: Dose-dependent effect | EC50 (Enterovirus A71 [4]): 179 nM | EC50 (Enterovirus A71 [5]): 38 nM | Activity (Enterovirus A71 [6]): 100% | EC50 (Enterovirus A71 [7]): 57 nM | Activity (Enterovirus A71 [8]): 100% | Activity (RD [9]): Non-Toxic | Activity [10]: Dose-dependent effect | EC50 [11]: 270 nM | EC50 (Enterovirus A71 [12]): 2350 nM | selectivity ratio [13]: > 370 | Activity (RD [14]): Non-Toxic | Activity [15]: Active | EC50 (Enterovirus A71 [16]): 81 nM | selectivity ratio [17]: > 370 | Ratio EC50 [18]: 9 | Ratio EC50 [19]: 2 | Activity [20]: Active | selectivity ratio [21]: > 203 | EC50 [22]: 630 nM | EC50 (Enterovirus A71 [23]): 1960 nM | CC50 at 120 h [24]: > 100 µM | EC50 (Enterovirus A71 [25]): 350 nM | EC90 (Enterovirus A71 [25]): 550 nM | Activity (Enterovirus A71 [26]): 0% | Activity (HeLa): Active
